According to PMC11319934 (PNAS Nexus, 2024):
Bridge positions count the residues as written; N and C are the ends. Square brackets hold non-standard residues; d marks the D form. Peptide text beside a SMILES is read from it. * marks the point of attachment. X1 = CN(C)c1ccc2c(-c3ccc(C(=O)*)cc3C(=O)[O-])c3ccc(=[N+](C)C)cc-3oc2c1; R5 = C=CCCC[C@@](C)(N)C(=O)O; S5 = C=CCCC[C@](C)(N)C(=O)O

Tests used:
[1] = biological target: T1, His-MYC3-FLAG (His6-SUMO-MYC3(44–238)-FLAG) (Arabidopsis thaliana, UniProt Q9FIP9); assay: Fluorescence anisotropy; format: binding; conditions: for fold lower Kd with His-MYC3-FLAG than that of 1: ratio of Kd of 1 to Kd of the peptide
T1 sequence (Q9FIP9 44-238): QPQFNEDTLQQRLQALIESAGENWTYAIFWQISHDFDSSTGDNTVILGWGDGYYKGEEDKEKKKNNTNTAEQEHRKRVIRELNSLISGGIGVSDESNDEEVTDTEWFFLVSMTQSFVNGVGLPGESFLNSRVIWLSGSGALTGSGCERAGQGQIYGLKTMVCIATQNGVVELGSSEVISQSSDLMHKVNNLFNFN

[2] = biological target: T2, His-EIN3-FLAG (His6-SUMO-EIN3(200–500)-FLAG) (Arabidopsis thaliana, UniProt O24606); assay: Fluorescence anisotropy; format: binding
T2 sequence (O24606 200-500): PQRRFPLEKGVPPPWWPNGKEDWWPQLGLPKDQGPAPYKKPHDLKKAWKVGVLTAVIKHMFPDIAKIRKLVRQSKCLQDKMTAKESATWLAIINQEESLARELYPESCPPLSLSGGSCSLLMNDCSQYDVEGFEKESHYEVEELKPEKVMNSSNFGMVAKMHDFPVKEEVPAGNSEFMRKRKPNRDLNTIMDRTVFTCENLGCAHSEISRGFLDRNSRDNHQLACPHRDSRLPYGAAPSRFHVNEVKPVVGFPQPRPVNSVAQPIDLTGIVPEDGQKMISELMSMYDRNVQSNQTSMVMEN
Procedure, shortened: (§1)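 FA titration at 25°C in 20 mM Tris-HCl pH 8.0, 200 mM NaCl, 10% glycerol, 10% cOmplete EDTA-free, with 2-mercaptoethanol (EIN3/EIL1 family). Protein added dropwise to 100 nM TMR-labelled peptide; His-EIN3-FLAG titrated 0–2 µM. Anisotropy read at ex/em 543/573.5 nm. Each point is the average of three independent measurements. Apparent Kd obtained by nonlinear curve fitting.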

[3] = system: A. thaliana seedlings (Col-0); assay: Root growth of A. thaliana seedlings with MeJA; format: in vivo, Arabidopsis thaliana; conditions: 7-day-old Col-0 seedlings, MeJA 50 µM on 1/2 MS, n = 15
Procedure, shortened: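 Surface-sterilized Col-0 seeds stratified 2–3 days at 4°C. Grown on half-strength MS plates (2% sucrose, 0.4% gellan gum) with MeJA (50 µM) ± test compound (10 µM), under 16 h light (75 µmol m-2 s-1)/8 h dark at 22°C. Whole-seedling root length measured (n = 15). Repeated three times; one-way ANOVA/Tukey's HSD, P < 0.01.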

[4] = biological target: T3, His-EIL1-FLAG (Arabidopsis thaliana, UniProt Q9SLH0); assay: Fluorescence anisotropy; format: binding
T3 sequence (Q9SLH0 201-501): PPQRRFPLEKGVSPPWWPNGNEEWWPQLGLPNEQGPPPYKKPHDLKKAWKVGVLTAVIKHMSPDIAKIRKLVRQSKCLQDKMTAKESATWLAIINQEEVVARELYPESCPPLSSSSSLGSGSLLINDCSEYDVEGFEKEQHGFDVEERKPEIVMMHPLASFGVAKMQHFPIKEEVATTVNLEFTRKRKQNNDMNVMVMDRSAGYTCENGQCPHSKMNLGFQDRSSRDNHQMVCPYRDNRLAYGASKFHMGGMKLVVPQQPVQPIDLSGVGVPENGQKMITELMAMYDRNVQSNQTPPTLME
Procedure, shortened: as §1

[5] = system: M. polymorpha gemmalings (Tak-1); assay: Growth; format: in vivo, Marchantia polymorpha; conditions: Tak-1 gemmalings on 1/2 B5 medium, OPDA 50 µM, n = 24
Procedure, shortened: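 Tak-1 gemmalings grown 2 weeks on half-strength Gamborg's B5 with 1% agar, containing OPDA (50 µM) ± test compound (10 µM). Continuous light 50–60 µmol m-2 s-1, 22°C. Plant area measured in mm2 (n = 24). Experiment repeated three times; one-way ANOVA/Tukey's HSD, P < 0.01.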

Row | SMILES | Kd [1] | fold lower Kd with His-MYC3-FLAG than that of 1 [1] | Kd [2] | also measured
1 | CC[C@H](C)[C@H](NC(=O)[C@H](C)NC(=O)CNC(=O)[C@H](CCC(N)=O)NC(=O)[C@@H](NC(=O)[C@H](CC(=O)O)NC(=O)[C@H](CCCNC(=N)N)NC(=O)[C@H](Cc1ccccc1)NC(=O)[C@H](CO)NC(=O)[C@H](CCCNC(=N)N)NC(=O)[C@H](CCCNC(=N)N)NC(=O)[C@H](CCCNC(=N)N)NC(=O)[C@H](CC(=O)O)NC(=O)[C@H](CC(C)C)NC(=O)[C@H](Cc1ccccc1)NC(=O)[C@H](CCCCN)NC(=O)[C@H](CCC(N)=O)NC(=O)[C@H](Cc1ccccc1)NC(=O)c1ccc(-c2c3ccc(=[N+](C)C)cc-3oc3cc(N(C)C)ccc23)c(C(=O)[O-])c1)[C@@H](C)CC)C(=O)N[C@@H](CO)C(=O)N[C@@H](CCCCN)C(=O)N[C@H](C(=O)N[C@@H](CC(=O)O)C(=O)N1CCC[C@H]1C(=O)N[C@@H](CCC(=O)O)C(=O)N[C@]1(C)CCCC=CCCC[C@@](C)(C(=O)N[C@@H](CC(C)C)C(=O)N[C@@H](CC(C)C)C(=O)N[C@@H](C)C(=O)N[C@@H](CO)C(=O)N[C@H](C(=O)O)[C@@H](C)O)NC(=O)[C@H](CCCCN)NC(=O)[C@H]([C@@H](C)CC)NC1=O)[C@@H](C)CC [compound 3] (X1-FQKFLDRRRSFRDIQGAISKIDPE[R5]IK[S5]LLAST-OH; staple 25-28) | 310 nM | 0.67 fold | 600 nM | 
2 | CC/C=C\CC1C(=O)CCC1CC(=O)OC (stereo not shown) [MeJA, methyl jasmonate, reference compound] |  |  |  | root growth of seedlings [3]: severe root growth inhibition
3 | CC[C@H](C)[C@H](NC(=O)[C@H](CCCCN)NC(=O)[C@H](CO)NC(=O)[C@@H](NC(=O)[C@]1(C)CCCC=CCCC[C@](C)(NC(=O)[C@H](CCCNC(=N)N)NC(=O)[C@H](Cc2ccccc2)NC(=O)[C@H](CO)NC(=O)[C@H](CCCNC(=N)N)NC(=O)[C@H](CCCNC(=N)N)NC(=O)[C@H](CCCNC(=N)N)NC(=O)[C@H](CC(=O)O)NC(=O)[C@H](CC(C)C)NC(=O)[C@H](Cc2ccccc2)NC(=O)[C@H](CCCCN)NC(=O)[C@H](CCC(N)=O)NC(=O)[C@H](Cc2ccccc2)NC(=O)c2ccc(-c3c4ccc(=[N+](C)C)cc-4oc4cc(N(C)C)ccc34)c(C(=O)[O-])c2)C(=O)N[C@@H]([C@@H](C)CC)C(=O)N[C@@H](CCC(N)=O)C(=O)NCC(=O)N1)[C@@H](C)CC)C(=O)N[C@@H](CC(=O)O)C(=O)N1CCC[C@H]1C(=O)N[C@@H](CCC(=O)O)C(=O)N[C@H](C(=O)N[C@H](C(=O)N[C@@H](CCCCN)C(=O)N[C@@H](CO)C(=O)N[C@@H](CC(C)C)C(=O)N[C@@H](CC(C)C)C(=O)N[C@@H](C)C(=O)N[C@@H](CO)C(=O)N[C@H](C(=O)O)[C@@H](C)O)[C@@H](C)CC)[C@@H](C)CC [compound 2] (X1-FQKFLDRRRSFR[S5]IQG[S5]ISKIDPEIIKSLLAST-OH; staple 13-17) | 61 nM | 7 fold | 290 nM | 
4 | CC[C@H](C)[C@H](NC(=O)[C@H](C)NC(=O)CNC(=O)[C@H](CCC(N)=O)NC(=O)[C@@H](NC(=O)[C@H](CC(=O)O)NC(=O)[C@H](CCCNC(=N)N)NC(=O)[C@H](Cc1ccccc1)NC(=O)[C@H](CO)NC(=O)[C@H](CCCNC(=N)N)NC(=O)[C@H](CCCNC(=N)N)NC(=O)[C@H](CCCNC(=N)N)NC(=O)[C@H](CC(=O)O)NC(=O)[C@H](CC(C)C)NC(=O)[C@H](Cc1ccccc1)NC(=O)[C@H](CCCCN)NC(=O)[C@H](CCC(N)=O)NC(=O)[C@H](Cc1ccccc1)NC(=O)c1ccc(-c2c3ccc(=[N+](C)C)cc-3oc3cc(N(C)C)ccc23)c(C(=O)[O-])c1)[C@@H](C)CC)C(=O)N[C@@H](CO)C(=O)N[C@@H](CCCCN)C(=O)N[C@H](C(=O)N[C@@H](CC(=O)O)C(=O)N1CCC[C@H]1C(=O)N[C@@H](CCC(=O)O)C(=O)N[C@H](C(=O)N[C@H](C(=O)N[C@@H](CCCCN)C(=O)N[C@@H](CO)C(=O)N[C@@H](CC(C)C)C(=O)N[C@@H](CC(C)C)C(=O)N[C@@H](C)C(=O)N[C@@H](CO)C(=O)N[C@H](C(=O)O)[C@@H](C)O)[C@@H](C)CC)[C@@H](C)CC)[C@@H](C)CC [compound 1] (X1-FQKFLDRRRSFRDIQGAISKIDPEIIKSLLAST-OH) | 210 nM |  |  | Kd [4]: 440 nM
5 | CC/C=C\C[C@@H]1C(=O)C=C[C@@H]1CCCCCCCC(=O)O [OPDA, reference compound] |  |  |  | plant growth (plant area) [5]: inhibited plant growth
